Measured values: ChEMBL document CHEMBL4049408, “Exploration of 2-((Pyridin-4-ylmethyl)amino)nicotinamide Derivatives as Potent Reversal Agents against P-Glycoprotein-Mediated Multidrug Resistance” (J Med Chem, 2017)
Activity calls are given as the source filed them. The calls are words filed in the database; no cut-off is given here.

Key:
K562 = assay: Cytotoxicity against human K562 cells after 48 hrs by MTT assay; assay type: functional, cell-based; details: K562, 48 h
Summary of the method: (§1)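 MTT viability in parental K562 and P-gp-overexpressing K562/A02 cells. Compound alone at a concentration series gives the IC50. Mean ± SD of three independent tests.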

K562/A02 [1] = assay: Cytotoxicity against human K562/A02 cells overexpressing P-gp after 48 hrs by MTT assay; assay type: functional, cell-based; details: K562/A02, 48 h; summary of the method: as §1
[2] = molecular target: T1, ATP-dependent translocase ABCB1 (Homo sapiens, UniProt P08183); assay: Substrate activity at ABCB1 ATPase in human ABCB1 membrane fraction assessed as increase in ATPase activity at 0.5 uM preincubated with compound followed by addition of MgATP measured after 1 hr by luciferase reporter gene assay relative to control; assay type: cell membranes
T1 sequence (P08183 whole entry): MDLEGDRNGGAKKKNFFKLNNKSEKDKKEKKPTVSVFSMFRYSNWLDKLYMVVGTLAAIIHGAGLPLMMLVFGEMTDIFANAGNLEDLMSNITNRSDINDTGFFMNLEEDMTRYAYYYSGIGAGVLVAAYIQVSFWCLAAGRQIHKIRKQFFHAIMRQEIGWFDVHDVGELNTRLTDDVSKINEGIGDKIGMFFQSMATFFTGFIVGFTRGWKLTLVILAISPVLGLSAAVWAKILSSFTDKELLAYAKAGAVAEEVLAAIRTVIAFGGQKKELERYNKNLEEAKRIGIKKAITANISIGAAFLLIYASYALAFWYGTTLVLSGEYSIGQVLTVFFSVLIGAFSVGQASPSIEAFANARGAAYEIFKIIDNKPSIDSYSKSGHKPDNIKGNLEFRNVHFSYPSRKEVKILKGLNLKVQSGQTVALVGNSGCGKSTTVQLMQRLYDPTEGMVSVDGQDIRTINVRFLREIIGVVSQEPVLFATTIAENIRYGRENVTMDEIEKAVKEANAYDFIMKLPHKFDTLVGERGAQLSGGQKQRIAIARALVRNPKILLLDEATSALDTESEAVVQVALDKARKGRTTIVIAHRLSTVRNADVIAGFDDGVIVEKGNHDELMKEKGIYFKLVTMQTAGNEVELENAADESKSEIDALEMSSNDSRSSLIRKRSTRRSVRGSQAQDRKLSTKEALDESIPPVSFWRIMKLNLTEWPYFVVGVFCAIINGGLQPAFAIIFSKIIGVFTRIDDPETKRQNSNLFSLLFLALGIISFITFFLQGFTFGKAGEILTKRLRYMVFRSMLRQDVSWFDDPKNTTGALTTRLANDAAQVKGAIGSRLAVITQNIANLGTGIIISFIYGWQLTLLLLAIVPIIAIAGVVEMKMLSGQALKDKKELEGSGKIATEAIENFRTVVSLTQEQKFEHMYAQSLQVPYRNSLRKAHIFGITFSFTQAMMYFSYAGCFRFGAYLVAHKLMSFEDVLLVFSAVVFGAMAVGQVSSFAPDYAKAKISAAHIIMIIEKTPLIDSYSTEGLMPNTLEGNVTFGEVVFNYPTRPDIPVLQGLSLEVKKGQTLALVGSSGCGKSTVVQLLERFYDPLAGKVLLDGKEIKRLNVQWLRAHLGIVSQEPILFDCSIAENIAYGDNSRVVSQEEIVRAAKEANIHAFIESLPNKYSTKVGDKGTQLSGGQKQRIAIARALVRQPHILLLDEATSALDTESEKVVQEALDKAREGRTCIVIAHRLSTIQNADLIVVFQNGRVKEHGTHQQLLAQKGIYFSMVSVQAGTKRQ

[3] = molecular target: T1, ATP-dependent translocase ABCB1; assay: Inhibition of ABCB1 in human K562/A02 cells assessed as potentiation of adriamycin-mediated cytotoxicity by measuring reduction in ADR IC50 at 5 uM preincubated for 24 hrs followed by compound washout for 12 hrs and subsequent addition of adriamycin measured after 48 hrs by MTT assay relative to control; assay type: cell-based
Summary of the method: (§2)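 K562/A02 cells incubated with modulator at 5.0 µM, then washed out. Adriamycin IC50 determined at 0, 6, 12 or 24 h after removal, with an unwashed comparison. Reversal fold = IC50 without inhibitor / IC50 with inhibitor. Mean ± SD of three independent tests.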

[4] = molecular target: T1, ATP-dependent translocase ABCB1; assay: Inhibition of ABCB1 in human K562/A02 cells assessed as potentiation of adriamycin-mediated cytotoxicity by measuring reduction in ADR IC50 at 5 uM preincubated for 24 hrs followed by compound washout for 6 hrs and subsequent addition of adriamycin measured after 48 hrs by MTT assay relative to control; assay type: cell-based; summary of the method: as §2
[5] = molecular target: T1, ATP-dependent translocase ABCB1; assay: Inhibition of ABCB1 in human K562/A02 cells assessed as potentiation of adriamycin-mediated cytotoxicity by measuring reduction in ADR IC50 at 5 uM preincubated for 24 hrs followed by compound washout for 24 hrs and subsequent addition of adriamycin measured after 48 hrs by MTT assay relative to control; assay type: cell-based; summary of the method: as §2
[6] = molecular target: T1, ATP-dependent translocase ABCB1; assay: Inhibition of ABCB1 in human K562/A02 cells assessed as potentiation of adriamycin-mediated cytotoxicity by measuring reduction in ADR IC50 at 5 uM preincubated for 24 hrs followed by compound washout and subsequent addition of adriamycin measured after 48 hrs by MTT assay relative to control; assay type: cell-based
Summary of the method: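 K562/A02 cells incubated with modulator at 5.0 µM, then washed out. Reversal fold = IC50 without inhibitor / IC50 with inhibitor. Mean ± SD of three independent tests.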

[7] = molecular target: T1, ATP-dependent translocase ABCB1; assay: Substrate activity at ABCB1 ATPase in human ABCB1 membrane fraction assessed as increase in ATPase activity at 5 uM preincubated with compound followed by addition of MgATP measured after 1 hr by luciferase reporter gene assay relative to control; assay type: cell membranes
[8] = molecular target: T1, ATP-dependent translocase ABCB1; assay: Inhibition of ABCB1 in human K562/A02 cells assessed as increase in intracellular adriamycin accumulation at 1 uM after 2.5 hrs by spectrofluorimetric analysis; assay type: cell-based
Summary of the method: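 Intracellular adriamycin measured by its autofluorescence using spectrofluorometry after 2.5 h accumulation in K562/A02 cells. Modulator tested at concentrations up to 5.0 µM; parental K562 and untreated K562/A02 cells as comparators. Mean ± SD of three experiments.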

[9] = molecular target: T1, ATP-dependent translocase ABCB1; assay: Inhibition of ABCB1 in human K562/A02 cells assessed as potentiation of adriamycin-mediated cytotoxicity by measuring reduction in ADR IC50 at 5 uM after 48 hrs by MTT assay relative to control; assay type: cell-based
Summary of the method: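 K562/A02 cells exposed to a series of adriamycin concentrations with modulator at 5.0 µM; 0.1% DMSO as solvent control. IC50 read by MTT. Reversal fold = IC50 without inhibitor / IC50 with inhibitor. Mean ± SD of three independent tests.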

[10] = molecular target: T1, ATP-dependent translocase ABCB1; assay: Inhibition of ABCB1 in human K562/A02 cells assessed as increase in intracellular Rh123 accumulation at 5 uM up to 90 mins by flow cytometry; assay type: cell-based; details: 1.5 h
Summary of the method: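 K562/A02 cells treated with 5.0 µM modulator; Rh123-associated mean fluorescence intensity read by flow cytometry at 5, 10, 25, 30, 60 and 90 min. Untreated cells as negative control. Mean ± SD of three experiments.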

[11] = molecular target: T1, ATP-dependent translocase ABCB1; assay: Inhibition of ABCB1 ATPase in human ABCB1 membrane fraction assessed as decrease in ATPase activity at 0.5 uM preincubated with compound followed by addition of MgATP measured after 1 hr by luciferase reporter gene assay relative to control; assay type: cell membranes
GES1 = assay: Cytotoxicity against human GES-1 cells after 48 hrs by MTT assay; assay type: cell-based; details: GES1, 48 h
Summary of the method: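 Survival of GES-1 cells measured across a range of compound concentrations to give the IC50. Mean ± SD of three independent tests.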

K562/A02 [12] = assay: Potentiation of cyclophosphamide-mediated cytotoxicity against human K562/A02 cells at 5 uM after 48 hrs by MTT assay; assay type: functional, cell-based
Summary of the method: (§3)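 K562/A02 cells given daunorubicin, paclitaxel, vinblastine (P-gp substrates) or cyclophosphamide (non-substrate), each with modulator at 5.0 µM; cytotoxicity then measured. Mean ± SD of three independent tests.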

[13] = molecular target: T1, ATP-dependent translocase ABCB1; assay: Inhibition of ABCB1 in human K562/A02 cells assessed as potentiation of vinblastine-mediated cytotoxicity at 5 uM after 48 hrs by MTT assay; assay type: cell-based; summary of the method: as §3
[14] = molecular target: T1, ATP-dependent translocase ABCB1; assay: Inhibition of ABCB1 in human K562/A02 cells assessed as potentiation of paclitaxel-mediated cytotoxicity at 5 uM after 48 hrs by MTT assay; assay type: cell-based; summary of the method: as §3
K562/A02 [15] = assay: Effect on ABCB1 level in human K562/A02 cells at 0.1 to 5 uM after 72 hrs by Western blot analysis; assay type: functional, cell-based
Summary of the method: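 K562/A02 cells exposed to 0.1, 1.0 or 5.0 µmol/L compound for 72 h. ABCB1 detected by western blot; band intensity expressed as a ratio to β-tubulin.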

[16] = Inhibition of CYP3A4 in rat liver microsomes assessed as 6beta-hydroxytestosterone formation at 40 uM using testosterone as substrate by reverse-phase HPLC analysis; assay type: ADME
[17] = molecular target: T1, ATP-dependent translocase ABCB1; assay: Inhibition of ABCB1 in human K562/A02 cells assessed as potentiation of daunorubicin-mediated cytotoxicity at 5 uM after 48 hrs by MTT assay; assay type: cell-based; summary of the method: as §3
K562/A02 [18] = assay: Cytotoxicity against human K562/A02 cells assessed as cell survival at 5 uM after 48 hrs by MTT assay relative to control; assay type: cell-based; details: k562/a02, 48 h, 5 µM
Summary of the method: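 MTT viability assay in P-gp-overexpressing, ADM-resistant K562/A02 cells, alongside parental K562. […] Values are mean ± SD of three independent tests.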

[19] = Selectivity index, ratio of IC50 for human GES-1 cells to EC50 for inhibition of ABCB1 in human K562/A02 cells assessed as potentiation of adriamycin-induced cytotoxicity by measuring compound concentration required for reduction of ADR IC50
Summary of the method: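 SI = IC50 in GES-1 cells divided by EC50 for reversal of adriamycin resistance in K562/A02 cells.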

N#CC1(c2ccc(NC(=O)c3cccnc3NCc3ccncc3)cc2)CCCC1 [RIVOCERANIB]
IC50 (K562): 14.9 to 15.9 µM | IC50 (K562/A02 [1]): 19.8 to 20.8 µM | fold change (FC) [2]: 1.41 | fold change (FC) [3]: 3.97 | fold change (FC) [4]: 6.12 | fold change (FC) [5]: 2.46 | fold change (FC) [6]: 7.35 | fold change (FC) [7]: 2.68 | inhibition (INH) [8]: Active | fold change (FC) [9]: 8.63 to 8.71 | inhibition (INH) [10]: Active

COc1cc2c(cc1OC)CN(CCc1ccc(NC(=O)c3cccnc3NCc3ccncc3)cc1)CC2
IC50 (K562): 55.4 µM | IC50 (K562/A02 [1]): 74.9 µM | inhibition (INH) [11]: Active | IC50 (GES1): > 100 µM | fold change (FC) [3]: 14.54 | fold change (FC) [4]: 20.03 | fold change (FC) [5]: 7.84 | fold change (FC) [6]: 27.98 | Activity (K562/A02 [12]): inactive | inhibition (INH) [8]: Active | inhibition (INH) [13]: Active | inhibition (INH) [14]: Active | Activity (K562/A02 [15]): inactive | inhibition (INH) [16]: Not Active | inhibition (INH) [17]: Active | Activity (K562/A02 [18]): Non-Toxic | Ratio IC50/EC50 [19]: >836.1 | inhibition (INH) [10]: Active
